Compound activity as filed in PubChem.
This is a sample that favours compounds with a hit; in the whole collection about 5.8% have one here.
Pf Dd2 growth = inhibitors of Plasmodium falciparum Dd2 growth | 94,000 tested, 2.3% active | activity change, % at 10 µM | P. falciparum Dd2 growth, SYBR Green, 72 h; stronger effect = lower value | AID 1159554; in the data active = activity change below about -80%; inconclusive = no clear call, values can overlap the other calls
GASC1 inh = inhibitors of human demethylase GASC-1 KDM4C; Q9H3R0; GST-KDM4C 2-372, H3K9me3 peptide, LANCE TR-FRET; inhibition, % at 12.5 µM; 96,000 tested, 0.15% active;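 active = mean replicate inhibition above about 25%, with at least 55% of replicates also reaching it, limit read from the data, passing the limit was not always enough; inconclusive = only one of those two conditions met; inactive = neither condition met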
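material = GST-tagged GASC-1 (JMJD2C) catalytic fragment, aa 2-372 | amount = enzyme final amount 10 nM | medium = HEPES buffer, pH 7.5, plus ascorbate | also added = H3K9me3 peptide substrate, Fe(II), 2-oxoglutarate | dosing = single dose | times = 30 min demethylation and 1 h detection at room temperature | detection = LANCE TR-FRET | read-out basis = Fall in 671/618 emission ratio as inhibition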
IDH1 R132H inh = inhibitors of human IDH1 R132H. AID 624101. IDH1 R132H reductase, diaphorase/resazurin fluorescence, 60 min. O75874. 70,000 tested, 0.18% active. inhibition, % at 10 µM; in the data active = inhibition above about 34%; inconclusive = no clear call, values can overlap the other calls; inactive = below about 11%;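 note: 0% = DMSO and 100% = no enzyme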
Target sequence (O75874 whole entry R132H): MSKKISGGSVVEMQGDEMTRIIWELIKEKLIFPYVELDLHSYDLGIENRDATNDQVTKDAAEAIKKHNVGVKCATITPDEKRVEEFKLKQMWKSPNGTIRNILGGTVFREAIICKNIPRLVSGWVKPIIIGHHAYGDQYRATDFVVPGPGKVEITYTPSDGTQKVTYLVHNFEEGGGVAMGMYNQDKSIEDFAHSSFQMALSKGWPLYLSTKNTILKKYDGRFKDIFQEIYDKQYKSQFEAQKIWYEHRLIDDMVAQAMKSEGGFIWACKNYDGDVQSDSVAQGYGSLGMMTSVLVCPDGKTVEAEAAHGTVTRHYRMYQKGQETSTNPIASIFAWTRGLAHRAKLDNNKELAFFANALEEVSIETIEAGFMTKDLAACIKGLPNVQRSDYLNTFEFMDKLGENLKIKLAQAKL
Tcruzi prolif = T. cruzi proliferation inhibition | T. cruzi beta-gal in NIH3T3, GalScreen luminescence, 90 h | inhibition, % at 8.34 µM | 77,000 tested, 5.9% active | AID 624255;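 active = mean inhibition above about 93%, with at least 55% of replicates each passing it, limit read from the data, passing the limit was not always enough; inconclusive = only one of those two conditions holds; inactive = neither condition holds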
* = called active by the depositor; ? = inconclusive; · = no result given; ! = a repeat was not active.

SMILES | Pf Dd2 growth | GASC1 inh | IDH1 R132H inh | Tcruzi prolif
COc1ccc(S(=O)(=O)N(C)C[C@@H]2OCCCC[C@H](C)Oc3ccc(NC(=O)c4ccccc4)cc3C(=O)N([C@H](C)CO)C[C@H]2C)cc1 | -82.9* | -1.7 | · | 60.7
COc1cc(/C=N/NC(=O)c2ccccn2)ccc1O | · | · | -0.9 | ·
COc1ccc(CN(C)C[C@H]2Oc3c(NC(=O)CCCCCC(=O)Nc4ccccc4N)cccc3C(=O)N([C@@H](C)CO)C[C@@H]2C)cc1 | -94.4* | 8.5 | 0.3 | ·
Cc1noc(C)c1S(=O)(=O)N(C)C[C@H]1OCCCC[C@@H](C)Oc2ccc(NC(=O)C3CCCCC3)cc2C(=O)N([C@@H](C)CO)C[C@@H]1C | -81.9* | -0.6 | · | 58.6
CCCN(C)C[C@@H]1Oc2ncc(C#Cc3ccc(OC)c(OC)c3)cc2C(=O)N([C@H](C)CO)C[C@@H]1C | -82.3* | -0.6 | 2.0 | 23.9
C[C@@H]1CN([C@H](C)CO)C(=O)c2cc(C#CCc3ccccc3)cnc2O[C@H]1CN(C)C(=O)C1CCC1 | -87.3* | 0.7 | 2.3 | 67.1
COc1ccc(NC(=O)Nc2ccc3c(c2)C(=O)N([C@H](C)CO)C[C@@H](C)[C@H](CN(C)Cc2ccc(C(F)(F)F)cc2)OCCCC[C@H](C)O3)cc1 | -87.0* | 0.4 | -2.6 | 58.9
O=C(N/N=C/c1ccc(O)cc1Br)c1ccccn1 | · | · | 0.1 | ·
C[C@H]1CCCCO[C@@H](CN(C)Cc2ccccc2)[C@@H](C)CN([C@@H](C)CO)C(=O)c2cc(NC(=O)Nc3ccc(C(F)(F)F)cc3)ccc2O1 | -85.6* | 0.7 | -0.2 | 82.3
N#Cc1cccc(-c2ccc(C3[C@@H]4CN(Cc5ccccc5)C[C@H]3N4)cc2)c1 (stereo partly specified) | -90.7*! | 1.2 | · | ·
CCN(C[C@@H]1N[C@H](CO)[C@H]1c1ccc(C2=CCCC2)cc1)C(=O)c1ccncc1 | -52.2 | -4.1 | · | 93.3
Cn1c(SCC(=O)Nc2ccnc3ccccc23)nnc1-c1ccncc1 | · | · | 0.2 | ·
CN1C(=O)c2cc(NC(=O)c3ccc(F)c(F)c3)ccc2OC[C@H]2O[C@H](CC(=O)N[C@@H]3CCN(Cc4ccccc4)C3)CC[C@@H]21 | · | 0.7 | · | 93.4
N#Cc1c(NC(=O)c2ccc(COc3ccccc3Cl)o2)sc2c1CCCC2 | · | · | 0.1 | ·
Cc1ccc(S(=O)(=O)N(C)C[C@H]2OCCCC[C@H](C)Oc3ccc(NS(=O)(=O)c4cccs4)cc3C(=O)N([C@@H](C)CO)C[C@H]2C)cc1 | -85.0* | 1.2 | · | 58.3
CCCC(=O)N1CC2(C1)CN(Cc1ccc(Cl)cc1)[C@H](CO)c1[nH]c3cc(OC)ccc3c12 | -90.1* | -0.2 | · | ·
COc1cccc(NC(=O)N(C)C[C@@H]2Oc3cc(C#Cc4ccccc4)ccc3S(=O)(=O)N([C@@H](C)CO)C[C@H]2C)c1 | -67.7 | -1.6 | · | 125.2*
CC(=O)c1ccc(NC(=O)CSc2nnc3n(-c4ccccc4)c(=O)c4c5c(sc4n23)COC(C)(C)C5)cc1 | · | · | -0.1 | ·
COc1cc(OC)cc(-c2nnc(SCC(=O)Nc3ccccc3)o2)c1 | · | · | 0.3 | ·
CC(C)NC(=O)Nc1cccc2c1O[C@H](CN(C)C(=O)Nc1ccc3c(c1)OCO3)[C@@H](C)CN([C@@H](C)CO)C2=O | 15.5 | 2.3 | 3.0 | 10.3
COc1cccc(S(=O)(=O)Nc2ccc3c(c2)[C@H]2C[C@@H](CC(=O)O)O[C@H](CO)[C@H]2O3)c1 | 16.4 | 38.5* | 72.2* | 14.4
O=C(c1cnccn1)N1CC(=O)N2[C@@H](CO)[C@H](c3ccc(C#CCc4ccccc4)cc3)[C@@H]2C1 | -88.1* | 1.0 | · | ·
CC(C)CC#Cc1ccc2c(c1)O[C@H](CN(C)C(=O)C1CCC1)[C@H](C)CN([C@H](C)CO)S2(=O)=O | -37.6 | 1.3 | 0.7 | 83.9
C[C@@H]1CN([C@H](C)CO)C(=O)c2c(c3ccccc3n2C)-c2ccccc2CO[C@@H]1CN(C)C(=O)[C@H](C)c1ccccc1 | -90.8* | 0.6 | · | ·
C[C@H](CO)N1C[C@H](C)[C@H](CN(C)S(=O)(=O)c2ccccc2)OCc2ccccc2-c2c(n(C)c3ccccc23)C1=O | -35.5 | · | · | ·
SMILES | Pf Dd2 growth | GASC1 inh | IDH1 R132H inh | Tcruzi prolif
C[C@@H]1CN([C@@H](C)CO)C(=O)c2cc(NC(=O)Nc3ccccc3)ccc2O[C@@H]1CN(C)Cc1ccc(C(=O)Nc2ccccc2N)cc1 | -83.5* | -2.3 | · | 47.7
COc1ccc(S(=O)(=O)N(C)C[C@H]2Oc3cc(C#CC4CCCCC4)ccc3S(=O)(=O)N([C@H](C)CO)C[C@@H]2C)cc1 | -85.0* | 1.5 | · | 82.9
C[C@H](CO)N1C[C@H](C)[C@H](CN(C)C(=O)Nc2ccc(F)cc2)OCCCC[C@H](C)Oc2ccc(NC(=O)Nc3ccc4c(c3)OCO4)cc2C1=O | 29.9 | -1.1 | 4.7 | 94.3
CC1=C(C(=O)OCc2ccccc2)C2(O)C(=O)c3ccccc3C2(O)N1 (stereo unspecified) | · | · | -0.1 | ·
C[C@@H]1OC(OC[C@H]2O[C@@H](Oc3cc(O)c4c(=O)cc(-c5ccc(O)c(O)c5)oc4c3)[C@H](O)[C@@H](O)[C@@H]2O)[C@H](O)[C@H](O)[C@H]1O (stereo partly specified) | · | · | -1.4 | ·
COc1ccccc1S(=O)(=O)N(C)C[C@@H]1OCc2ccccc2-c2c(n(C)c3ccccc23)C(=O)N([C@@H](C)CO)C[C@@H]1C | -92.6* | 0.3 | -1.1 | 41.5
Cc1ccc(C(C)C)c(OC(=O)CS(=O)c2ccc(C(F)(F)F)cc2[N+](=O)[O-])c1 (stereo unspecified) | · | · | 0.7 | ·
COc1ccc2c3c(n(C)c2c1)[C@@H](CO)N(C(=O)c1ccccc1)CC31CCN(C(=O)c2ccccc2)CC1 | -87.0* | -0.3 | · | ·
Cc1noc(C)c1NC(=O)Nc1ccc2c(c1)C(=O)N([C@H](C)CO)C[C@@H](C)[C@H](CN(C)C(=O)Nc1ccc(C(F)(F)F)cc1)OCCCC[C@H](C)O2 | -84.1* | -2.5 | 0.9 | 40.3
O=C(CCCCCC(=O)N/N=C/C=C/c1ccccc1)NO | · | · | 0.3 | ·
CO[C@@H]1CN(C)C(=O)c2cc(NC(=O)c3nc4ccccc4s3)ccc2OC[C@H](C)NC[C@H]1C | -84.5* | 6.3 | 0.1 | -34.3
COc1ccc2c3c(n(C)c2c1)[C@@H](CO)N(C(C)=O)CC31CCN(C(=O)Nc2ccc(F)cc2)CC1 | -83.3* | -0.5 | · | ·
CC(C)(C)OC(=O)NC1(/C=N/NC(=O)CCCCCCC(=O)O)CCCC1 | · | · | -0.1 | ·
COc1cccc(CN2CC3(CCN(CC4CC4)CC3)c3c([nH]c4cc(OC)ccc34)[C@H]2CO)c1 | -92.3* | 2.2 | · | ·
CO[C@@H](CN(C)C(=O)Nc1ccc(F)cc1)[C@H](C)CN(Cc1ccccc1Cl)[C@H](C)CO | -16.3 | 0.0 | 0.0 | -78.1
COc1ccccc1CNC(=O)C[C@H]1CC[C@H]2[C@@H](COC[C@@H](O)CN2Cc2ccccc2)O1 | 12.3 | 0.1 | · | ·
C(=C\c1ccc(C2[C@@H]3CN(Cc4nccs4)C[C@H]2N3)cc1)/c1ccccc1 (stereo partly specified) | -88.2*! | -2.2 | · | ·
